# Compound activity: PubChem, several laboratories
# Most compounds without a hit are left out; they make up all but 1.8% or so of the library.
# SKN-1 block = blocks SKN-1 activity in C. elegans. C. elegans VP596 Pgst-4::GFP/RFP ratio, acrylamide-induced, 24 h. inhibition, % at 21.8 µM. 360,000 tested, 0.49% active. AID 624304;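 active = interference check ratio from 0.5 to 1.5 plus GFP to RFP signal ratio inhibition reaching or exceeding a fixed threshold, cut at about 30% in these data, passing the limit was not always enough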
# DAGLB inhibitor = blocks human DAGLB lipase activity | Q8NCG7 | HEK293T DAGLB membrane lysate, EnzChek fluorogenic substrate | inhibition, % at 5.17 µM | 340,000 tested, 0.059% active; in the data active = inhibition above about 34%;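 note: 0% = enzyme with vehicle and 100% = wells lacking enzyme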
# Target sequence (Q8NCG7 whole entry, looked up): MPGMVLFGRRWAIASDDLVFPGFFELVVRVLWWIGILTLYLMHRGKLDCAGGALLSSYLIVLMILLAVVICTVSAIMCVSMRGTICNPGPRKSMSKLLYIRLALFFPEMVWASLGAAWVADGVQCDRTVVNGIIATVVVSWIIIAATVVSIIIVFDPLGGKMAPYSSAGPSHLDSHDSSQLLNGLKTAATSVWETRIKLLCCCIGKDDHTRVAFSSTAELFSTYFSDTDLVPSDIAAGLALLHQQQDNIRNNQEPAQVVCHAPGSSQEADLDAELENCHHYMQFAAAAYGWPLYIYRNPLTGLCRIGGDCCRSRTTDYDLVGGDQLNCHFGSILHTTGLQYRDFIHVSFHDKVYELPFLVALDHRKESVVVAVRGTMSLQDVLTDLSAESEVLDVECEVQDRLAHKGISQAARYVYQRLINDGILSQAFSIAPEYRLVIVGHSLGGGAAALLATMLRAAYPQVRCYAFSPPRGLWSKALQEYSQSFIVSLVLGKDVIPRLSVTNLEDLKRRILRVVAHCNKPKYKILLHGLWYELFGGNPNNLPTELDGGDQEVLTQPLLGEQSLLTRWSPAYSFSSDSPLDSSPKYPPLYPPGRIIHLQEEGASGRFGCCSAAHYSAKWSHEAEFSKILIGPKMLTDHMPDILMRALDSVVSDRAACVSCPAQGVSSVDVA
# iPSC survival up = hiPSC single-cell survival enhancement | survival enhancement, % at 20 µM | 360,000 tested, 0.044% active | AID 602274 | ATPlite luminescence; 100% = ROCK inhibitor wells, 0% = DMSO; in the data active = survival enhancement above about 18%;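 note: cells exposed to compounds for 16 hours before the ATP read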
# Ecoli rRNA inh = inhibits bacterial ribosomal RNA function over humanized ribosomes; AID 720706; GFP signal change (wild-type ribosome), % (test concentration not listed); E. coli WT GFP vs humanized-ribosome RFP mutants, fluorescence, 24 h; stronger effect = lower value; DMSO median 0, no signal -100; 350,000 tested, 1.6% active;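 active = significant combined selectivity score with lowered wild-type GFP, culture density cut under 30%, mutant RFP and density less affected; inactive = any of these conditions unmet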
# Cneo AK release = causes C. neoformans cell lysis; lysis activity, % at 15 µM; adenylate kinase release luminescence, 4 h; normalised: neutral wells 0, clomiphene wells 100; 360,000 tested, 0.2% active;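 active = mean lysis activity across replicates of at least 80%, whatever share of replicates individually reach that level; inactive = mean lysis activity below 80%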
#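 Test system: log-phase Cryptococcus neoformans yeast cells; Quantity: yeast cell density of 5 × 10^6 cells/mL; Buffer or medium: YPD; Doses: single compound concentration per well; Timing: 4 h at 37 °C static, read 1 h later; Measured by: AK luminescence; Read-out basis: lysis from increased AK signal; Control set: Clomiphene as positive control.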
# MT1-MMP act inh = inhibitors of human MT1-MMP activation | P50281 | HT1080 RFP-PRO-GFP cells, GFP/RFP ratio fluorescence, overnight; percent of plate control window, DMSO zero | GFP/RFP ratio change, % at 20 µM | 360,000 tested, 0.061% active;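 active = GFP/RFP ratio change of at least 30% with cell ATP level not reduced by more than half and red fluorescence within 50% of control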
#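 Material: RFP-PRO-GFP reporter HT1080 cells. Dosing: single-point 20 µM compound, 1% DMSO. Controls: DMSO and RFP-L50D-GFP cell wells. Timing: cells overnight before dosing, compound overnight, 37 °C, 5% CO2. Measure: GFP/RFP fluorescence ratio.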
# * hit, by the source's call; nt = no result shown.
SMILES,SKN-1 block,DAGLB inhibitor,iPSC survival up,Ecoli rRNA inh,Cneo AK release,MT1-MMP act inh
CC(C)C#Cc1ccc2c(c1)O[C@H](CN(C)C(=O)NC(C)C)[C@@H](C)CN([C@@H](C)CO)S2(=O)=O,nt,nt,nt,-6.8,-0.6,nt
Cn1ncc(Br)c1C(=O)NC1C2CC3CC(C2)CC1C3 (stereo not drawn),11.7,-2.2,-0.4,-30.3*,nt,-6.8
CC[N+](CC)(CC)CCCCOc1ccc2c(c1)C(=O)c1cc(OCCCC[N+](CC)(CC)CC)ccc1-2,8.6,-4.4,0.7,-54.1*,-2.7,1.5
O=C(NCc1ccc2c(c1)OCO2)c1nc(S(=O)(=O)Cc2ccccc2)ncc1Cl,16.5,0.3,1.4,-12.8,-2.4,-0.4
COC(=O)C1=C(CN2CCSCC2)NC(=O)NC1c1cc(C)ccc1C (stereo not drawn),37.1*,0.3,6.7,nt,1.6,1.1
CCOC(=O)c1sc2nc(NC(=O)C(C)(C)C)sc2c1C,27.5,-7.7,-0.5,-20.0*,-2.3,-9.1
O=C1/C(=C/N(C(=O)c2ccco2)c2ccc(Br)cc2)Sc2ccccc21,37.9*,-4.6,-2.0,nt,-8.8,4.1
CC(=O)N1[C@H](CO)[C@@H](c2ccc(-c3ccccc3)cc2)[C@@H]1CNC(=O)C1CC1,nt,nt,nt,-0.3,1.0,nt
COc1ccc(Nc2nc(N)c([N+](=O)[O-])c(N3CCN(C)CC3)n2)cc1,0.0,-2.3,1.7,-6.1,nt,-2.4
COc1ccccc1NC(=O)C1CCCN(c2ncnc3c2nc2n3CCCCC2)C1 (stereo not drawn),13.3,-0.7,0.5,-33.3*,-11.1,3.2
Cc1noc(C)c1NC(=O)N(C)C[C@@H]1OCCCC[C@H](C)Oc2ccc(NC(=O)NC(C)C)cc2C(=O)N([C@@H](C)CO)C[C@H]1C,nt,nt,nt,3.2,0.8,nt
COc1ccc(C(=O)Nc2nc(-c3cccs3)cs2)cc1,46.5*,-3.2,-1.0,nt,0.3,-8.3
CO[C@H]1CN(C)C(=O)c2ccc(NC(=O)CC(F)(F)F)cc2OC[C@H](C)N(C(C)=O)C[C@@H]1C,nt,nt,nt,0.8,nt,nt
COc1ccc2c(c1)-c1c(sn(-c3ccccc3)c1=S)C(C)(C)N2,3.5,2.3,1.9,nt,nt,-3.0
CCC(=O)Nc1ccc(OCc2nc3ccccc3s2)cc1,-0.2,1.9,2.8,-6.6,nt,-6.7
CC(C)NC(=O)Nc1ccc2c(c1)C(=O)N([C@H](C)CO)C[C@H](C)[C@H](CN(C)Cc1ccncc1)OCCCC[C@H](C)O2,nt,nt,nt,-3.1,114.2*,nt
CCOc1ccccc1N/C(=C(/C(Cl)=C(Cl)Cl)[N+](=O)[O-])n1cncn1,10.1,0.2,-1.0,-25.1*,0.6,-4.4
Cc1cc2nn(-c3ccc(Cl)cc3)nc2cc1N,20.4,-2.6,-0.7,1.4,nt,0.1
Cc1ccccc1S(=O)(=O)N1CC[C@@H]2[C@@H](CO)Nc3ccc(-c4ccc(C#N)cc4)cc3[C@@H]21,nt,nt,nt,-6.4,-12.0,nt
O=C(CN1c2ccccc2Sc2ccccc21)NNC(=S)Nc1ccc(Cl)cc1Cl,7.1,14.8,5.3,nt,nt,6.4
CCC(=O)Nc1ccc2c(c1)C(=O)N(C)C[C@H](OC)[C@H](C)CN(C(=O)CC1CC1)[C@@H](C)CO2,nt,nt,nt,-0.5,-1.5,nt
CCOc1cnn(-c2ccccc2)c(=O)c1Cl,7.1,-3.9,57.8*,8.1,nt,1.7
CCOc1ccc(CN(C)CC(=O)Nc2cccc3ccccc23)cc1OC,-10.4,-4.4,-0.2,-24.5*,-0.7,0.5
CCN(c1cccc(C)c1)S(=O)(=O)c1ccc2c(c1)NC(=O)CS2,14.2,-1.9,0.0,-27.8,19.0,-1.0
COc1cccc(N2CCN(C(=O)CCSCc3ccccc3F)CC2)c1,-1.0,-1.1,-0.1,-34.9*,nt,3.3
COc1cccc2c(Cl)c(CC=C(Cl)Cl)c(C)nc12,-4.5,-2.9,-0.3,-3.4,2.1,-4.1
COc1ccc(-c2cnc3c(c2)C(=O)N([C@@H](C)CO)C[C@@H](C)[C@@H](CN(C)S(C)(=O)=O)O3)cc1,nt,nt,nt,3.8,93.5*,nt
